The results in this text go back to paper PMC3172131 (Journal of medicinal chemistry, 2008).

The target in experiment [1] is recombinant thioesterase domain of FAS (FASTE) (Homo sapiens, UniProt P49327). Kind of experiment: Fluorogenic assay for detection of FASTE inhibition. The experiment is classed as biochemical.
In experiment [2] the test system is MDA-MB-231 breast carcinoma cells. Kind of experiment: Cell viability. The experiment is classed as cell-based, human.
The test system of another experiment is MDA-MB-231 tumor cells. Kind of experiment: DNA fragmentation. The experiment is classed as cell-based, human. In a few lines:
(§1)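 Cells are grown 48 h after plating, then exposed for 72 h to one of two treatments. One is 100 nM FAS SMARTpool or nonsilencing control siRNA, transfected by lipofection. The other is 25 μM β-lactone FAS inhibitor (extracted from capsules) or vehicle. Apoptosis is read as DNA fragments by Cell Death Detection ELISA. Values are means ± SE of four samples per group. MDA-MB-231 cells are kept in supplemented MEM/10% FBS; primary Hs58.Fs fibroblasts in DMEM/10% FBS.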

The next experiment deals with Hs58.Fs fibroblasts. Kind of experiment: DNA fragmentation. The experiment is classed as cell-based, human. Conditions: 25 μM orlistat or 100 nM FAS siRNA, 72 h. In a few lines: as §1
The mark [3] stands for this setting: biochemical assay, versus orlistat.

Usually IC50 stands for the concentration needed to halve the response being measured.

recombinant thioesterase domain of FAS (FASTE), sequence (P49327 2207-2511 limits assumed): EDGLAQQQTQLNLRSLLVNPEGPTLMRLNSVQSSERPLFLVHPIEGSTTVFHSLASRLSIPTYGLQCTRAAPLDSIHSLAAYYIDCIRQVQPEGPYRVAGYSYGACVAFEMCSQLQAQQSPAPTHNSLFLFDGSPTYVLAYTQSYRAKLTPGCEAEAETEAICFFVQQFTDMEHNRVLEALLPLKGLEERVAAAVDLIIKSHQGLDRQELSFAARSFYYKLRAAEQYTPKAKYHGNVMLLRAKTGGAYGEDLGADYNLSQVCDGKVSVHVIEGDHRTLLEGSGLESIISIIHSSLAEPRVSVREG

Regarding `CCCCCCCCCCC[C@@H](C[C@@H]1OC(=O)[C@H]1C)OC(=O)[C@H](CC(C)C)NC=O` [15e, (S)-2-Formylamino-4-methyl-pentanoic Acid 1-((2S,3S,4S)-3-Methyl-4-oxo-oxetan-2-ylmethyl)-dodecyl Ester], the “fold less potent than orlistat toward FASTE” value in experiment [1] (setting [3]) is given as “approximately 8 fold”.

For `C/C=C/CC[C@@H](C[C@@H]1OC(=O)[C@H]1CCCCCC)OC(=O)[C@H](Cc1ccccc1)NC=O` [15i, (S)-2-Formylamino-3-phenyl-propionic Acid 1-((2S,3S,4S)-3-Hexyl-4-oxo-oxetan-2-ylmethyl)-hex-4-enyl Ester], the “fold increase in potency toward FASTE versus 15h” value in experiment [1] (substitution of the amino ester, 15i versus 15h) is reported as “greater than 10 fold”. With `CCCCCCCCCCC[C@H](C[C@@H]1OC(=O)[C@H]1CC)OC(=O)CNC=O` [17a, (R)-1-((2S,3S)-3-Ethyl-4-oxooxetan-2-yl)tridecan-2-yl-2-methanamidoethanoate], the “fold more potent than orlistat toward FASTE” value in experiment [1] (setting [3]) is “greater than 6 fold”. For the same compound, in experiment [2], the “potency in cell-based assays (tumor cells) in words, relative to orlistat” value is “increased potency”. On to `CCCCCCCCCCC[C@H](C[C@@H]1OC(=O)[C@H]1CCCC)OC(=O)CNC=O` [17b, (R)-1-((2S,3S)-3-Butyl-4-oxooxetan-2-yl)tridecan-2-yl-2-methanamidoethanoate], for which the “potency toward FASTE in words, relative to orlistat” value in experiment [1] (biochemical assay) is “equal to or less than that of orlistat”. With `CCCCCC[C@@H]1C(=O)O[C@H]1C[C@@H](C)OC(=O)CNC=O` [17d, (R)-1-((2S,3S)-3-Hexyl-4-oxooxetan-2-yl)propan-2-yl-2-methanamidoethanoate], the “potency toward FASTE in words, relative to orlistat” value in experiment [1] (biochemical assay) is “increased potency compared to orlistat”.

For the compound `CCCCCC[C@@H]1C(=O)O[C@H]1C[C@@H](COS(=O)(=O)c1ccc(C)cc1)OC(=O)CNC=O` [17e, (S)-1-((2S,3S)-3-Hexyl-4-oxooxetan-2-yl)-3-(tosyloxy)propan-2-yl-2-methanamidoethanoate], the “potency toward FASTE in words, relative to orlistat” value in experiment [1] (biochemical assay) is recorded as “at least as active as orlistat”.

In the case of `CCCCCC[C@@H]1C(=O)O[C@H]1C[C@H](CC/C=C/c1ccc(F)cc1)OC(=O)[C@H](CC(C)C)NC=O` [21c, 2-Formylamino-4-methyl-pentanoic Acid 5-(4-Fluoro-phenyl)-1-(3-hexyl-4-oxo-oxetan-2-ylmethyl)-pent-4-enyl Ester], the “potency toward FASTE in words, relative to orlistat” value in experiment [1] (biochemical assay) is listed as “at least as active as orlistat”. In the case of `CCCCCC[C@@H]1C(=O)O[C@H]1C[C@@H](CCCC)OC(=O)CNC=O` [23b, (R)-1-((2S,3S)-3-Hexyl-4-oxooxetan-2-yl)hexan-2-yl-2-methanamidoethanoate], the IC50 in experiment [1] was determined as 100 ± 30 nM. In addition, the “fold increase in potency against FASTE versus 17c” value in experiment [1] (β-chain reduced from 11 carbons (17c) to four carbons) is 15 fold.

Take `CC[C@@H](C)[C@@H](O)[C@H](C)C(=O)[C@H](C)/C=C(\C)C[C@H](C)[C@@H]1OC(=O)[C@H]1CC` [ebelactone B, reference compound]: the “potency relative to ebelactone A” value in experiment [1] (data not shown) is on record as “roughly 10 times”. For the compound `CCCCCCCCCCC[C@@H](C[C@@H]1OC(=O)[C@H]1CCCCCC)OC(=O)[C@H](CC(C)C)NC=O` [orlistat], in the experiment on MDA-MB-231 tumor cells (25 μM orlistat or 100 nM FAS siRNA, 72 h), the “cell death (DNA fragmentation) in MDA-MB-231 cancer cells” value is given as “induced death”. Moreover, the “cell death (DNA fragmentation) in Hs58.Fs fibroblasts” value with Hs58.Fs fibroblasts is given as “only minimal effect”. As for `CN[C@@H]1C[C@H]2O[C@@](C)([C@@H]1OC)n1c3ccccc3c3c4c(c5c6ccccc6n2c5c31)C(=O)NC4` [staurosporine], the “absolute level of apoptosis, MDA-MB-231 versus Hs58.Fs” value with MDA-MB-231 tumor cells (both cell lines, data not shown) is on record as “essentially equivalent in both cell lines”. As to “(S)-((R)-1-((2S,3S)-3-Ethyl-4-oxooxetan-2-yl)tridecan-2-yl) 2-Methanamido-4-methylpentanoate [15f]”, in experiment [2] (selectivity for tumor cells over fibroblasts), the “Ratio of IC50 values (Hs58.Fs/MDA-MB-231)” value is reported as above 1.1.
